Autophagy mod = autophagy modulators in MEF cells, primary screen, imaging, high-content, MEF GFP-LC3. MEF GFP-LC3 puncta imaging; test concentration mostly 10 µM. calls only at 10 µM (by protocol). hit rate 0.98% among 190,000. AID 463193, 2010;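 active = percentage of spot-positive cells more than 3 SD above its plate mean, without a fluorescence outlier flag or 80% toxicity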
Hsp70 activator = Hsp70 transcriptional activators, primary screen, cell-based, HeLa, Hsp70 promoter luciferase, luminescence, 10 µM. HeLa Hsp70 promoter luciferase reporter; scaled: vehicle 0, proteasome-inhibitor control 100%. activation, % at 10 µM. hit rate 0.04% among 200,000;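 active = activation above the mean across all tested compounds plus 3 SD, cutoff set per campaign, cut at about 5.5% in these data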
MT stabilize HCS = microtubule stabilizers in HeLa cells, primary screen, imaging, high-content imaging. HeLa tubulin immunostaining HCS, 24 h; share of cells brighter than vehicle mean+2SD. % tubulin-high responders, % at 10 µM. hit rate 0.83% among 200,000;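 active = plate Z-score above 3 for both tubulin-high and condensed-nucleus cell shares, with cell loss under 80%, at 10 µM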;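 also: anti alpha tubulin signal scored within the nucleus-defined area of each cell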
Dynein transport = inhibitors of GR-EGFP nuclear translocation, primary screen, dynein cargo transport inhibitor project, imaging, high-content, 3617.4 mouse cells | test concentration mostly 20 µM; stimulated with dexamethasone, 1 µM; active compounds read low | z-score, hits read low | hit rate 0.47% among 220,000 | AID 1381, 2008;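 active = plate z-score of nuclear minus cytoplasmic receptor signal below a set negative limit, without overly bright fluorescence or cell loss, cut at about -3.5 in these data, passing the limit was not always enough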;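 also: z-score of nuclear minus cytoplasmic ring GR-EGFP intensity difference per well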
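Buffer or medium – tet-free medium with charcoal-stripped serum · Signal – automated 10x imaging of fixed Hoechst-stained cells · Also added – dexamethasone agonist, 1.0 µM final, for 30 min · Incubation – induction 48 h, compound 1 h, agonist 30 min · Read-out – GR-EGFP nuclear translocation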
b-catenin transl = modulators of beta-catenin nuclear translocation, primary screen, imaging, HeLa cells, immunofluorescence, high-content. nuclear translocation activity, % at 5 µM. hit rate 0.3% among 190,000. AID 1665, 2009;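 active = nuclear translocation activity above 50% at 5 µM, with a well cell count of 50 or more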;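 also: per-cell ratio of nuclear to cytoplasmic median beta-catenin stain intensity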
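Test system: human HeLa cells, native beta-catenin. Compound dosing: 5 µM primary single dose, 0.1% DMSO, 0.02–20 µM confirmation series. Incubation: compound exposure 24 h at 37°C. Detection: beta-catenin immunostaining with DAPI counterstain, 20x imaging, 6 fields/well. Read-out basis: Nuclear/cytoplasmic beta-catenin signal ratio, % activation.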
Numbers stand for hits; i = inactive; nt = no result given; + = active, no number. Sampled rows, rich in hits. Any-hit rate of the full collection: about 2.1%.

SMILES	Autophagy mod	Hsp70 activator	MT stabilize HCS	Dynein transport	b-catenin transl
O=C(Cn1c(-c2ccccn2)nc2ccccc21)N/N=C/c1cccnc1	nt	nt	nt	i	i
COc1cc(NC(=O)CSc2cc(C)c3cc(C)cc(C)c3n2)c(C(=O)O)cc1OC	nt	nt	nt	i	i
COc1ccc(S(=O)(=O)N2CCNC(=O)C2)cc1Br	i	i	i	i	i
Cc1ccc2c(c1)nnn2C1CCN(S(=O)(=O)c2ccc(C(=O)N(C)C)cc2)CC1	i	i	i	i	i
CC1Cc2ccccc2N1C(=O)CSc1nccc(=O)[nH]1 (stereo not drawn)	i	i	i	i	i
Cc1cc(C)c2cc3c(N)c(C(=O)N4CCc5ccccc5C4)sc3nc2c1	i	i	i	i	i
CCOC(=O)C1CCN(c2nc3ccccc3nc2C(C#N)C(=O)OC(C)C)CC1 (stereo not drawn)	+	i	i	i	i
Cc1ccc(C2Oc3ccccc3C3=C2C(c2cccs2)n2ncnc2N3)cc1 (stereo not drawn)	i	i	32	i	i
Cc1cc(=O)c(C(=O)O)nn1-c1ccc(Cl)cc1	nt	nt	nt	i	i
Cc1ccc(-c2nnc(-c3ccc(NC(=O)Cc4cccs4)cc3)o2)cc1	+	i	i	i	i
CN(C(=O)COC(=O)c1cc(NS(=O)(=O)c2cc([N+](=O)[O-])ccc2Cl)ccc1O)C1CCCCC1	i	i	i	i	i
N#CC1=C(N)Oc2cc(N)ccc2C1C1CCCCC1 (stereo not drawn)	i	i	46	i	nt
CN(C)c1ccc(C2Nc3ccccc3C(=O)N2CCCN2CCOCC2)cc1 (stereo not drawn)	nt	nt	nt	i	i
CCOC(=O)c1ccc(NC(=S)N(CCCN2CCN(CC)CC2)Cc2ccco2)cc1	+	i	i	i	i
CC[C@@H](C)[C@H](NC(=O)OC(C)(C)C)c1nnc(S(=O)(=O)Cc2cc(C)ccc2C)o1	i	i	i	i	i
CC(C)(C)c1cc(NC(=O)CCl)n(-c2ccccc2)n1	nt	nt	nt	i	i
O=C(Nc1ccc2c(c1)OCCO2)c1cc(-c2ccccn2)nc2ccc(Br)cc12	+	i	i	i	i
CC(C)(C)C(=O)c1sc2nc(-c3cccs3)cc(C(F)(F)F)c2c1N	+	i	i	i	i
COc1cc([N+](=O)[O-])ccc1NC(=O)CN1CCOCC1	i	i	i	i	i
COc1cc(C(c2c(C)[nH][nH]c2=O)c2c(C)[nH][nH]c2=O)cc(OC)c1OC	+	i	i	i	i
CC(/C=N/NC(=O)c1cc(-c2cccnc2)nc2c1c(C)nn2-c1ccccc1)=C\c1ccccc1	+	i	i	i	i
COC(=O)c1ccc(Nc2cc(C)nc3ccc(C)cc23)cc1	nt	nt	nt	i	62.4
COCCn1c(SCC(=O)Nc2ccc(C)cc2C)nc2c(oc3ccccc32)c1=O	+	i	i	i	nt
CCOC(=O)CC1COCCN1Cc1cn[nH]c1-c1cc(OC)c(OC)c(OC)c1 (stereo not drawn)	nt	nt	nt	i	i
CCOc1cc(/C=C(/NC(C)=O)C(=O)O)cc(Cl)c1OCc1ccc(Br)cc1	nt	nt	nt	i	i
SMILES	Autophagy mod	Hsp70 activator	MT stabilize HCS	Dynein transport	b-catenin transl
Cc1ccc(NC2=Nc3ccccc3N3C2=Nc2c(c(C)nn2-c2ccccc2)C3c2ccc(O)c(O)c2)cc1 (stereo not drawn)	+	i	i	i	i
COc1ccccc1/C=C/C(=O)c1c2c(c(C)[nH]c1=O)CCCC2	+	i	i	i	i
Cn1ncc(Br)c1N1C(=O)CCC1=O	nt	nt	nt	i	i
COc1ccc2nc(N3CCCCC3)c(C#N)cc2c1	i	i	i	i	i
Cc1cc(C)c2oc(-c3ccc(Cl)c(NC(=O)c4ccc(C#N)cc4F)c3)nc2c1	+	i	i	i	i
Cc1nn(-c2ccccc2)c(N2CCCC2)c1/C=N/NC(=O)c1cc(-c2cccnc2)nc2ccccc12	i	i	i	i	i
COCc1ccc(C(=O)N2CCCC(CCC(=O)NCc3ccccc3F)C2)o1 (stereo not drawn)	i	i	23.5	i	i
CCOC(=O)c1c(O)c2ccccc2n(CC)c1=O	i	i	i	i	i
Cc1[nH]c2ccccc2c1C(=O)CCl	+	i	i	i	i
